ChEMBL document CHEMBL4325900, “Antibacterial activity evaluation of synthetic novel pleuromutilin derivatives in vitro and in experimental infection mice” (2019)
Values after ≈ are worked out from the molar mass of the structure shown.

Assays:
Staphylococcus aureus [1] = assay: Antibacterial activity against methicillin-sensitive Staphylococcus aureus after 24 hrs by NCCLS method; format: functional
Summary of the method: (§1)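 Broth microdilution in Mueller-Hinton broth. Stocks at 1280 µg/mL in aqueous 10-20% DMSO were diluted to 128 µg/mL, then serially 2-fold diluted giving final concentrations of 64 down to 0.125 µg/mL. Overnight MHB cultures were diluted to 10^6~10^7 CFU/mL, and 100 µL was added per well. Plates ran 24 h at 37°C. MIC was read from OD against an MHB blank, in triplicate.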

Staphylococcus aureus [2] = assay: Antibacterial activity against methicillin-resistant Staphylococcus aureus after 24 hrs by NCCLS method; format: functional
Summary of the method: (§2)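 Broth microdilution in Mueller-Hinton broth. Stocks at 1280 µg/mL in aqueous 10-20% DMSO, diluted to 128 µg/mL, then 2-fold serially to final 64 down to 0.125 µg/mL. Overnight MHB cultures diluted to 10^6~10^7 CFU/mL and added 1:1 to compound. Incubated 24 h at 37°C. MIC read from OD against MHB blank. Three parallels per concentration.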

[3] = tested on: Staphylococcus epidermidis; assay: Antibacterial activity against methicillin-sensitive Staphylococcus epidermidis after 24 hrs by NCCLS method; format: functional; summary of the method: as §2
[4] = tested on: Staphylococcus epidermidis; assay: Antibacterial activity against methicillin-resistant Staphylococcus epidermidis after 24 hrs by NCCLS method; format: functional; summary of the method: as §2
Enterococcus faecium = assay: Antibacterial activity against Enterococcus faecium after 24 hrs by NCCLS method; format: functional; summary of the method: as §1
Enterococcus faecalis = assay: Antibacterial activity against Enterococcus faecalis after 24 hrs by NCCLS method; format: functional; summary of the method: as §1
Escherichia coli [5] = assay: Antibacterial activity against Escherichia coli ATCC 11775 after 24 hrs by NCCLS method; format: functional; conditions: DSM 30083 = JCM 1649 = ATCC 11775, 24 h; summary of the method: as §1
Pasteurella multocida = assay: Antibacterial activity against Pasteurella multocida after 24 hrs by NCCLS method; format: functional; summary of the method: as §1
Staphylococcus aureus [6] = assay: Bactericidal activity against exponential phase of methicillin-resistant Staphylococcus aureus after 1 to 4 hrs by time kill kinetics assay; format: functional, organism-based
Summary of the method: (§3)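 Exponential-phase S. aureus (4 h at 37°C, 120 rpm) diluted to ~2×10^7 CFU/mL in MHB and mixed 1:1 with MHB containing twice the desired compound concentration. Shaken at 37°C, 120 rpm. Samples at 1, 2, 3 and 4 h washed with PBS, diluted, spot-plated on MH agar, counted after ~18 h at 37°C as log10 CFU/mL. Triplicate, mean±s.d.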

Staphylococcus aureus [7] = assay: Bactericidal activity against exponential phase of methicillin-resistant Staphylococcus aureus assessed as time required for complete bacterial killing at 8 times MIC by time kill kinetics assay; format: functional; summary of the method: as §3
Staphylococcus aureus [8] = assay: Bactericidal activity against exponential phase of methicillin-resistant Staphylococcus aureus assessed as time required for complete bacterial killing at 4 times MIC by time kill kinetics assay; format: functional; summary of the method: as §3
Staphylococcus aureus [9] = assay: Antibacterial activity against methicillin-resistant Staphylococcus aureus clinical isolates infected in ip dosed mouse assessed as reduction in bacterial infection administered 1 hr after infection and measured after 7 days; format: functional
Summary of the method: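 Kunming mice, half male and half female, 19-23 g, 10 per group. Infected i.p. with 0.5 mL clinical MRSA isolate suspension (~10^7 CFU/mL). Single i.p. dose 1 h post-infection, five dose levels between 7.0 and 50.0 mg/kg depending on compound. Vehicle was DMSO:Tween-80:water 1:1:8, or water for valnemulin. ED50 by Probit analysis from survival after 7 days; 95% confidence ranges.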

Staphylococcus aureus [10] = assay: Antibacterial activity against methicillin-resistant Staphylococcus aureus infected in Kunming mouse assessed as mouse survival at 40 mg/kg, ig qd treated for 3 consecutive days and measured during compound treatment relative to control; format: functional; conditions: po
Summary of the method: (§4)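 Female Kunming mice, 22±2 g, made neutropenic with cyclophosphamide i.p., 150 mg/kg 4 days and 100 mg/kg 1 day before infection. Infected i.p. with 0.5 mL suspension of clinical MRSA isolate. Intragastric dosing at 20 or 40 mg/kg/d, starting 1 h post-infection, once daily for 3 consecutive days. Survival monitored.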

Staphylococcus aureus [11] = assay: Antibacterial activity against methicillin-resistant Staphylococcus aureus infected in Kunming mouse assessed as mouse survival at 40 mg/kg, ig qd treated for 3 consecutive days and measured at day 5 relative to control; format: functional; conditions: po, 120 h; summary of the method: as §4
Staphylococcus aureus [12] = assay: Antibacterial activity against methicillin-resistant Staphylococcus aureus infected in Kunming mouse assessed as mouse survival at 40 mg/kg, ig qd treated for 3 consecutive days and measured at day 6 relative to control; format: functional; conditions: po, 144 h; summary of the method: as §4
Staphylococcus aureus [13] = assay: Antibacterial activity against methicillin-resistant Staphylococcus aureus infected in Kunming mouse assessed as mouse survival at 20 mg/kg, ig qd treated for 3 consecutive days and measured up to 10 days relative to control; format: functional; conditions: po, 240 h; summary of the method: as §4
Escherichia coli [14] = assay: Potency index, ratio of MIC for Valnemulin hydrochloride to MIC for test compound for antibacterial activity against Escherichia coli ATCC 11775 after 24 hrs by NCCLS method; format: functional, DSM 30083 = JCM 1649 = ATCC 11775

SMILES	MIC (Staphylococcus aureus [1]) [µg/mL]	MIC (Staphylococcus aureus [2]) [µg/mL]	MIC [3] [µg/mL]	MIC [4] [µg/mL]	MIC (Enterococcus faecium) [µg/mL]	MIC (Enterococcus faecalis) [µg/mL]	MIC (Escherichia coli [5]) [µg/mL]	MIC (Pasteurella multocida) [µg/mL]	Activity (Staphylococcus aureus [6])	Time (Staphylococcus aureus [7]) [h]	Time (Staphylococcus aureus [8]) [h]	ED50 (Staphylococcus aureus [9]) [mg/kg]	survival at 40 mg/kg (Staphylococcus aureus [10]) [%]	survival at 40 mg/kg (Staphylococcus aureus [11]) [%]	survival at 40 mg/kg (Staphylococcus aureus [12]) [%]	survival at 20 mg/kg (Staphylococcus aureus [13]) [%]	Ratio (Escherichia coli [14])
C=C[C@]1(C)C[C@@H](OC(=O)CSc2nc(NC(=O)CN3CCNCC3)c3cc[nH]c3n2)[C@]2(C)[C@H](C)CC[C@]3(CCC(=O)[C@H]32)[C@@H](C)[C@@H]1O	2 (≈ 3.06 µM)	4 (≈ 6.13 µM)	1 (≈ 1.53 µM)	1 (≈ 1.53 µM)	1 (≈ 1.53 µM)	64 (≈ 98 µM)	> 64	32 (≈ 49 µM)									
C=C[C@]1(C)C[C@@H](OC(=O)CSc2nc(NC(=O)CN3CCN(c4ccccc4)CC3)c3cc[nH]c3n2)[C@]2(C)[C@H](C)CC[C@]3(CCC(=O)[C@H]32)[C@@H](C)[C@@H]1O	1 (≈ 1.37 µM)	1 (≈ 1.37 µM)	0.5 (≈ 0.686 µM)	1 (≈ 1.37 µM)	1 (≈ 1.37 µM)	64 (≈ 87.8 µM)	> 64	64 (≈ 87.8 µM)									
C=C[C@]1(C)C[C@@H](OC(=O)CSc2nc(NC(=O)CN3CCC(N(C)C)CC3)c3cc[nH]c3n2)[C@]2(C)[C@H](C)CC[C@]3(CCC(=O)[C@H]32)[C@@H](C)[C@@H]1O	0.5 (≈ 0.719 µM)	1 (≈ 1.44 µM)	0.5 (≈ 0.719 µM)	0.5 (≈ 0.719 µM)	1 (≈ 1.44 µM)	64 (≈ 92.1 µM)	> 64	64 (≈ 92.1 µM)									
C=C[C@]1(C)C[C@@H](OC(=O)CSc2nc(NC(=O)CN3CCC(c4ccccc4)CC3)c3cc[nH]c3n2)[C@]2(C)[C@H](C)CC[C@]3(CCC(=O)[C@H]32)[C@@H](C)[C@@H]1O	0.25 (≈ 0.343 µM)	0.25 (≈ 0.343 µM)	0.25 (≈ 0.343 µM)	0.25 (≈ 0.343 µM)													
C=C[C@]1(C)C[C@@H](OC(=O)CSc2nc(NC(=O)CN3CCC(O)CC3)c3cc[nH]c3n2)[C@]2(C)[C@H](C)CC[C@]3(CCC(=O)[C@H]32)[C@@H](C)[C@@H]1O		2 (≈ 2.99 µM)	1 (≈ 1.5 µM)	1 (≈ 1.5 µM)													
C=C[C@]1(C)C[C@@H](OC(=O)CSc2nc(NC(=O)CN3CCC(N4CCCCC4)CC3)c3cc[nH]c3n2)[C@]2(C)[C@H](C)CC[C@]3(CCC(=O)[C@H]32)[C@@H](C)[C@@H]1O	0.5 (≈ 0.68 µM)	0.5 (≈ 0.68 µM)	0.25 (≈ 0.34 µM)	0.5 (≈ 0.68 µM)	0.0625 (≈ 0.085 µM)	64 (≈ 87.1 µM)	64 (≈ 87.1 µM)	64 (≈ 87.1 µM)									
C=C[C@]1(C)C[C@@H](OC(=O)CSc2nc(NC(=O)CN3CCC(CO)CC3)c3cc[nH]c3n2)[C@]2(C)[C@H](C)CC[C@]3(CCC(=O)[C@H]32)[C@@H](C)[C@@H]1O	0.25 (≈ 0.367 µM)	0.25 (≈ 0.367 µM)	0.125 (≈ 0.183 µM)	0.125 (≈ 0.183 µM)	0.25 (≈ 0.367 µM)	64 (≈ 93.9 µM)	> 64	64 (≈ 93.9 µM)									
C=C[C@]1(C)C[C@@H](OC(=O)CSc2nc(N)c3cc[nH]c3n2)[C@]2(C)[C@H](C)CC[C@]3(CCC(=O)[C@H]32)[C@@H](C)[C@@H]1O	1 (≈ 1.9 µM)	1 (≈ 1.9 µM)	1 (≈ 1.9 µM)	2 (≈ 3.8 µM)	1 (≈ 1.9 µM)	64 (≈ 122 µM)	> 64	64 (≈ 122 µM)									
C=C[C@]1(C)C[C@@H](OC(=O)CSc2nc(NC(=O)CN3CCCC3)c3cc[nH]c3n2)[C@]2(C)[C@H](C)CC[C@]3(CCC(=O)[C@H]32)[C@@H](C)[C@@H]1O	0.0625 (≈ 0.098 µM)	0.0625 (≈ 0.098 µM)	0.0625 (≈ 0.098 µM)	0.0625 (≈ 0.098 µM)	0.0625 (≈ 0.098 µM)	64 (≈ 100 µM)	32 (≈ 50.2 µM)	16 (≈ 25.1 µM)	Dose-dependent effect	2	4	16	> 90	70	80	30	
C=C[C@]1(C)C[C@@H](OC(=O)CSC(C)(C)CNC(=O)[C@H](N)C(C)C)[C@]2(C)[C@H](C)CC[C@]3(CCC(=O)[C@H]32)[C@@H](C)[C@@H]1O.Cl [VALNEMULIN HYDROCHLORIDE]	0.25	0.25	0.125	0.25	0.125	> 64	32	16	Dose-dependent effect			13.5	> 90	70	80	30	
C=C[C@]1(C)C[C@@H](OC(=O)CSc2nc(NC(=O)CN3CCCCC3)c3cc[nH]c3n2)[C@]2(C)[C@H](C)CC[C@]3(CCC(=O)[C@H]32)[C@@H](C)[C@@H]1O	0.0625 (≈ 0.0959 µM)	0.125 (≈ 0.192 µM)	0.0625 (≈ 0.0959 µM)	0.125 (≈ 0.192 µM)	0.125 (≈ 0.192 µM)	32 (≈ 49.1 µM)	64 (≈ 98.2 µM)	32 (≈ 49.1 µM)				19.7					
C=C[C@]1(C)C[C@@H](OC(=O)CSc2nc(NC(=O)CN(CC)CC)c3cc[nH]c3n2)[C@]2(C)[C@H](C)CC[C@]3(CCC(=O)[C@H]32)[C@@H](C)[C@@H]1O	0.0625 (≈ 0.0977 µM)	0.0625 (≈ 0.0977 µM)	0.0625 (≈ 0.0977 µM)	0.125 (≈ 0.195 µM)	0.125 (≈ 0.195 µM)	32 (≈ 50 µM)	16 (≈ 25 µM)	64 (≈ 100 µM)				27.7					2
C=C[C@]1(C)C[C@@H](OC(=O)CSc2nc(NC(=O)CNC3CC3)c3cc[nH]c3n2)[C@]2(C)[C@H](C)CC[C@]3(CCC(=O)[C@H]32)[C@@H](C)[C@@H]1O	0.125 (≈ 0.2 µM)	0.25 (≈ 0.401 µM)	0.125 (≈ 0.2 µM)	0.25 (≈ 0.401 µM)	0.25 (≈ 0.401 µM)	64 (≈ 103 µM)	> 64	32 (≈ 51.3 µM)									
C=C[C@]1(C)C[C@@H](OC(=O)CSc2nc(NC(=O)CN3CCN(C)CC3)c3cc[nH]c3n2)[C@]2(C)[C@H](C)CC[C@]3(CCC(=O)[C@H]32)[C@@H](C)[C@@H]1O	0.125 (≈ 0.187 µM)	1 (≈ 1.5 µM)	0.25 (≈ 0.375 µM)	0.5 (≈ 0.75 µM)	0.5 (≈ 0.75 µM)	64 (≈ 96 µM)	> 64	32 (≈ 48 µM)									
C=C[C@]1(C)C[C@@H](OC(=O)CSc2nc(NC(=O)CNC3CCCCC3)c3cc[nH]c3n2)[C@]2(C)[C@H](C)CC[C@]3(CCC(=O)[C@H]32)[C@@H](C)[C@@H]1O	0.5 (≈ 0.751 µM)	1 (≈ 1.5 µM)	0.5 (≈ 0.751 µM)	0.5 (≈ 0.751 µM)	0.5 (≈ 0.751 µM)	64 (≈ 96.1 µM)	> 64	64 (≈ 96.1 µM)									
C=C[C@]1(C)C[C@@H](OC(=O)CSc2nc(NC(=O)CN3CCN(c4ccccn4)CC3)c3cc[nH]c3n2)[C@]2(C)[C@H](C)CC[C@]3(CCC(=O)[C@H]32)[C@@H](C)[C@@H]1O	1 (≈ 1.37 µM)	0.5 (≈ 0.685 µM)	0.5 (≈ 0.685 µM)	0.5 (≈ 0.685 µM)	0.25 (≈ 0.342 µM)	64 (≈ 87.7 µM)	> 64	> 64									
C=C[C@]1(C)C[C@@H](OC(=O)CSc2nc(NC(=O)CN3CCOCC3)c3cc[nH]c3n2)[C@]2(C)[C@H](C)CC[C@]3(CCC(=O)[C@H]32)[C@@H](C)[C@@H]1O	0.125 (≈ 0.191 µM)	0.25 (≈ 0.382 µM)	0.25 (≈ 0.382 µM)	0.25 (≈ 0.382 µM)	0.25 (≈ 0.382 µM)	64 (≈ 97.9 µM)	64 (≈ 97.9 µM)	32 (≈ 48.9 µM)									
